Measured values as given in ChEMBL document CHEMBL3612009, “Synthesis and structure-activity relationship study of a new series of antiparasitic aryloxyl thiosemicarbazones inhibiting Trypanosoma cruzi cruzain” (Eur J Med Chem, 2015).
Active and inactive are the calls of the source. The rule behind the calls is not given here.

Experiments:
Trypanosoma cruzi [1] = experiment: Antiparasitic activity against trypomastigotes of Trypanosoma cruzi Y assessed as induction of parasite death at 5 uM after 24 hrs using propidium iodide staining after 24 hrs by flow cytometry analysis; assay type: functional
How it was run: (§1)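 Y strain trypomastigotes (4x10^5) in RPMI-1640 with 10% FBS, exposed to test agent for 24 h at 37 °C, 5% CO2; then stained with propidium iodide and analysed by flow cytometry, at least 10,000 events. Read-out is % PI-positive cells versus untreated parasites; Triton X-100 as positive control. Two independent experiments, each concentration in duplicate.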

[2] = Selectivity index, ratio of CC50 for mouse L929 cells to IC50 for amastigote and trypomastigote forms of Trypanosoma cruzi Tulahuen; assay type: functional
How it was run: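 SI = CC50 in uninfected L-929 fibroblasts (alamarBlue, 96 h) divided by IC50 against intracellular amastigote/trypomastigote forms (beta-galactosidase assay, 7 days).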

Trypanosoma cruzi [3] = experiment: Antiparasitic activity against trypomastigotes of Trypanosoma cruzi Y assessed as induction of parasite death at 25 uM after 24 hrs using propidium iodide staining after 24 hrs by flow cytometry analysis; assay type: functional; how it was run: as §1
Trypanosoma cruzi [4] = experiment: Antiparasitic activity against trypomastigotes of Trypanosoma cruzi Y assessed as reduction of parasite count after 24 hrs; assay type: functional
[5] = target: Cruzipain (Trypanosoma cruzi) (UniProt P25779); experiment: Inhibition of Trypanosoma cruzi catalytic activity of cruzain using Z-FR-AMC as substrate at 100 uM after 10 mins by fluorescence assay
[6] = Cytotoxicity against mouse L929 cells assessed as cell viability after 96 hrs by alamarBlue assay; assay type: cell-based
How it was run: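 Uninfected L-929 cells at the same cell number and timing as the beta-galactosidase assay; increasing concentrations starting at the T. cruzi IC50, quadruplicate. After 96 h, alamarBlue added; absorbance at 570 and 600 nm read 6 h later. Viability as % reduction versus untreated; CC50 by linear interpolation.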

[7] = Cytotoxicity against BALB/c mouse splenocytes assessed as maximum non-toxic concentration by measuring [3H]-thymidine incorporation after 24 hrs by liquid scintillation counting; assay type: cell-based, Splenocyte
How it was run: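 BALB/c splenocytes, 5 x 10^6 cells/well, given compounds at 1.23, 3.7, 33.33 and 100 µg/mL, 1% DMSO final, triplicate; 24 h at 37 °C, 5% CO2. Then 1.0 µCi [3H]-thymidine added; cells harvested and counted by liquid scintillation. Highest non-cytotoxic concentration taken from % incorporation.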

Trypanosoma cruzi [8] = experiment: Antitrypanosomal activity against amastigote and trypomastigote forms of Trypanosoma cruzi Tulahuen expressing beta-galactosidase gene infected in mouse L-929 cells assessed as inhibition of parasite growth at 100 uM after 7 days by colorimetric betagalactosidase assay; assay type: functional; settings: L929, 168 h
Trypanosoma cruzi [9] = experiment: Antiparasitic activity against trypomastigotes of Trypanosoma cruzi Y assessed as induction of parasite death after 24 hrs using propidium iodide staining after 24 hrs by flow cytometry analysis; assay type: functional, organism-based
How it was run: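 Y strain trypomastigotes (4x10^5) in RPMI-1640 + 10% FBS exposed to 0.5 or 5.0 µM of each thiosemicarbazone, benznidazole 25 µM, or Triton X-100, for 24 h at 37 °C, 5% CO2. Then PI-stained and read by flow cytometry, at least 10,000 events. Two independent experiments, duplicates.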

Trypanosoma cruzi [10] = experiment: Antiparasitic activity against epimastigotes of Trypanosoma cruzi Dm28c assessed as reduction of parasite count after 5 days; assay type: functional; settings: 120 h
[11] = target: Cruzipain (Trypanosoma cruzi) (UniProt P25779); experiment: Inhibition of Trypanosoma cruzi catalytic activity of cruzain using Z-FR-AMC as substrate at 50 uM after 10 mins by fluorescence assay
Trypanosoma cruzi [12] = experiment: Antiparasitic activity against trypomastigotes of Trypanosoma cruzi Y assessed as induction of parasite death at 0.5 uM after 24 hrs using propidium iodide staining after 24 hrs by flow cytometry analysis; assay type: functional; how it was run: as §1
Trypanosoma cruzi [13] = experiment: Antitrypanosomal activity against amastigote and trypomastigote forms of Trypanosoma cruzi Tulahuen expressing beta-galactosidase gene infected in mouse L-929 cells assessed as inhibition of parasite growth after 7 days by colorimetric betagalactosidase assay; assay type: functional, organism-based; settings: L929, 168 h
Cruzipain = Cruzipain (Trypanosoma cruzi, UniProt P25779); experiment: Inhibition of Trypanosoma cruzi catalytic activity of cruzain using Z-FR-AMC as substrate after 10 mins by fluorescence assay
Sequence of Cruzipain (P25779 whole entry): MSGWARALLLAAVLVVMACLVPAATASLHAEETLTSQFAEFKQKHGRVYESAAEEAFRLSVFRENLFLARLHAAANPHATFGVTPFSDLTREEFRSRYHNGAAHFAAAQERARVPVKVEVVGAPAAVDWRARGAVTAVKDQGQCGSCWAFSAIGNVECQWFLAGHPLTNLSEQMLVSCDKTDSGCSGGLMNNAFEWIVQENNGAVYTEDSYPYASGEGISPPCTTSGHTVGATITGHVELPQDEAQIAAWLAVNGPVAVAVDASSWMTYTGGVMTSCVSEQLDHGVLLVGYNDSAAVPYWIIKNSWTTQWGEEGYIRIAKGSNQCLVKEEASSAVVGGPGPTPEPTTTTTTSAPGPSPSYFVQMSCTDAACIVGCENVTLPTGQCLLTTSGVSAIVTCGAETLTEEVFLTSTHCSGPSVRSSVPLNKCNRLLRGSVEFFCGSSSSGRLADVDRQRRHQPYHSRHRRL

Sequence of Cruzipain (Trypanosoma cruzi) (P25779 123-467 limits assumed): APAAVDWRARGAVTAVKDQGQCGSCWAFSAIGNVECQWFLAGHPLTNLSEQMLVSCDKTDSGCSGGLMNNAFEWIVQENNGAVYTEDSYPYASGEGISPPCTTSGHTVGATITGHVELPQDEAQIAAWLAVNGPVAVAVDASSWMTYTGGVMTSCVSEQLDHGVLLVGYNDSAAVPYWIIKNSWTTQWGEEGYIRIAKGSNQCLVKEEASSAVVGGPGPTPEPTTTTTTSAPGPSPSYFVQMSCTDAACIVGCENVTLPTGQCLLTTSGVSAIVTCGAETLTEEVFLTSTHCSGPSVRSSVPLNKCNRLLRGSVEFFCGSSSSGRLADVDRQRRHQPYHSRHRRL

| inhibition [5] | SMILES | Activity (Trypanosoma cruzi [1]) | Ratio CC50/IC50 [2] | Activity (Trypanosoma cruzi [3]) | CC50 (Trypanosoma cruzi [4]) | CC50 at 96 h [6] | MNTC at 24 h [7] | inhibition at 100 µM (Trypanosoma cruzi [8]) | inhibition (Trypanosoma cruzi [9]) | IC50 (Trypanosoma cruzi [10]) | inhibition [11] | Activity (Trypanosoma cruzi [12]) | IC50 (Trypanosoma cruzi [13]) | IC50 (Cruzipain) |
| --- | --- | --- | --- | --- | --- | --- | --- | --- | --- | --- | --- | --- | --- | --- |
|  | O=C(Cn1ccnc1[N+](=O)[O-])NCc1ccccc1 [BENZNIDAZOLE] | 4.2% | 625 | 56.4% | 6200 nM |  |  |  |  |  |  |  |  |  |
| inactive | C/C(=N\NC(N)=S)C(C)Oc1ccccc1-c1ccccc1 (stereo not drawn) |  |  |  |  |  |  |  |  |  |  |  |  |  |
| inactive | CC(=O)Nc1ccc(OC(C)/C(C)=N/NC(N)=S)cc1 (stereo not drawn) |  |  |  |  |  |  |  |  |  |  |  |  |  |
|  | CC(C)c1ccc(OC/C(=N\NC(N)=S)c2ccc(Br)cc2)cc1 | 42.2% | 2 |  | 2900 nM | 24.6 µM | > 246000 nM | > 70% | Dose-dependent effect | 3.8 µM | 49.7% | 2.3% | 12.3 µM |  |
|  | NC(=S)N/N=C(\COc1ccc(F)c(Cl)c1)c1ccc(Br)cc1 | 34% | 5.3 |  | 1700 nM | 48 µM | 2400 nM | > 70% |  | 3.4 µM | 93.7% | 2.7% | 9 µM | 70 nM |
